Measured values taken from ChEMBL document CHEMBL3865795, “Design, synthesis and biological evaluation of N-((1-benzyl-1H-1,2,3-triazol-4-yl)methyl)-1,3-diphenyl-1H-pyrazole-4-carboxamides as CDK1/Cdc2 inhibitors” (2016).
Calls of active or inactive are those of the source. The calls are words filed in the database; no cut-off is given here.

Key:
[1] = Antiproliferative activity against human MIAPaCa2 cells after 48 hrs by SRB assay; assay type: functional; conditions: MIA PaCa-2, 48 h
Summary of the method: (§1)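 SRB assay in ATCC-sourced cells grown in DMEM with 10% FBS and penicillin/streptomycin at 37 °C, 5% CO2. Cells were plated at densities set by doubling time and incubated 24 h before dosing. Compounds (DMSO 10 mM stock diluted in medium) were tested at 0.01, 0.1, 1, 10 and 100 µM with 48 h continuous exposure. Cells were fixed in cold 10% TCA and stained with 0.057% SRB; OD was read at 510 nm. GI50 was derived from time-zero, control and test absorbances and reported as the mean of three independent experiments.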

[2] = Antiproliferative activity against human MCF7 cells after 48 hrs by SRB assay; assay type: functional; conditions: MCF7, 48 h; summary of the method: as §1
[3] = Antiproliferative activity against human HeLa cells after 48 hrs by SRB assay; assay type: functional; summary of the method: as §1
[4] = Downregulation of CDK1 in human MCF7 cells at 50 to 100 nM after 48 hrs by Western blot analysis; assay type: functional, cell-based
Summary of the method: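 MCF-7 cells were treated 48 h at 50 or 100 nM and lysed in RIPA buffer. Lysate (50 µg per lane) was resolved on 10% SDS-PAGE and transferred to PVDF. Membranes were BSA-blocked, probed with primary antibody for 24 h and detected by chemiluminescence, with β-actin as loading control.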

[5] = Cell cycle arrest in human MCF7 cells assessed as accumulation at G2/M phase after 48 hrs by propidium iodide-staining based FACS analysis; assay type: functional
Summary of the method: (§2)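 MCF-7 cells were incubated 48 h with compound at 50 or 100 nM; nocodazole 100 nM was the reference. Untreated and treated cells were harvested, washed in PBS, fixed in ice-cold 70% ethanol, stained with propidium iodide and analysed by flow cytometry for cell-cycle phase distribution.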

[6] = Cell cycle arrest in human MCF7 cells assessed as reduction in DNA content at G0/G1 phase at 50 to 100 nM after 48 hrs by propidium iodide-staining based FACS analysis; assay type: functional; summary of the method: as §2
MCF7 [7] = assay: Induction of apoptosis in human MCF7 cells assessed as chromatin condensation at 50 to 100 nM after 48 hrs by Hoechst 33242-staining based fluorescence microscopic analysis; assay type: functional, cell-based
Summary of the method: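 MCF-7 cells were seeded at 1×10^5 cells/mL, exposed to compound at 50 or 100 nM, with DMSO vehicle as control. They were fixed in 4% paraformaldehyde for 10 min at 4 °C and stained with Hoechst 33242 (2 µg/mL) for 10 min at room temperature. Nuclear morphology was imaged by fluorescence microscopy in random fields.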

MCF7 [8] = assay: Induction of apoptosis in human MCF7 cells assessed as reduction in mitochondrial membrane potential at 50 to 100 nM after 48 hrs by rhodamine 123-staining based fluorescence microscopic analysis; assay type: functional, cell-based
Summary of the method: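 MCF-7 cells were plated at 1×10^5 cells/mL and allowed to adhere overnight, then treated at 50 or 100 nM. After PBS washes they were loaded with rhodamine 123 (5 µg/ml) for 30 min in the dark at 37 °C. Loss of green fluorescence was assessed by fluorescence microscopy.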

MCF7 [9] = assay: Induction of apoptosis in human MCF7 cells assessed as intracellular ROS generation at 100 nM after 48 hrs by carboxy-DCFDA staining based fluorescence microscopic analysis; assay type: functional, cell-based
Summary of the method: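 MCF-7 cells were plated at 1×10^5 cells/mL, adhered overnight and treated at 50 or 100 nM. Methods and legend state 24 h treatment; the results text states 48 h. Cells were PBS-washed, fixed in 4% paraformaldehyde and exposed to carboxy-DCFDA for 30 min in the dark at room temperature. DCF fluorescence was assessed by fluorescence microscopy.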

MCF7 [10] = assay: Induction of apoptosis in human MCF7 cells assessed as viable cells at 50 nM after 48 hrs by Annexin V FITC/propidium iodide-based FACS analysis (reference value: 93.1 %); assay type: functional; conditions: MCF7, 48 h, read-out: Activity
MCF7 [11] = assay: Induction of apoptosis in human MCF7 cells assessed as early apoptotic cells at 50 nM after 48 hrs by Annexin V FITC/propidium iodide-based FACS analysis (reference value: 2.4 %); assay type: functional
MCF7 [12] = assay: Induction of apoptosis in human MCF7 cells assessed as late apoptotic cells at 50 nM after 48 hrs by Annexin V FITC/propidium iodide-based FACS analysis (reference value: 4.2 %); assay type: functional
MCF7 [13] = assay: Induction of apoptosis in human MCF7 cells assessed as necrotic cells at 50 nM after 48 hrs by Annexin V FITC/propidium iodide-based FACS analysis (reference value: 0.4 %); assay type: functional
MCF7 [14] = assay: Induction of apoptosis in human MCF7 cells assessed as viable cells at 100 nM after 48 hrs by Annexin V FITC/propidium iodide-based FACS analysis (reference value: 93.1 %); assay type: functional; conditions: MCF7, 48 h, read-out: Activity
MCF7 [15] = assay: Induction of apoptosis in human MCF7 cells assessed as early apoptotic cells at 100 nM after 48 hrs by Annexin V FITC/propidium iodide-based FACS analysis (reference value: 2.4 %); assay type: functional
MCF7 [16] = assay: Induction of apoptosis in human MCF7 cells assessed as late apoptotic cells at 100 nM after 48 hrs by Annexin V FITC/propidium iodide-based FACS analysis (reference value: 4.2 %); assay type: functional
MCF7 [17] = assay: Induction of apoptosis in human MCF7 cells assessed as necrotic cells at 100 nM after 48 hrs by Annexin V FITC/propidium iodide-based FACS analysis (reference value: 0.4 %); assay type: functional
MCF7 [18] = assay: Induction of apoptosis in human MCF7 cells after 48 hrs by Annexin V FITC/propidium iodide-based FACS analysis; assay type: functional, cell-based

Row | Compound | GI50 [1] [nM] | GI50 [2] [nM] | GI50 [3] [nM] | further results
1 | COc1ccc(-c2nn(-c3ccccc3)cc2C(=O)NCc2cn(Cc3ccc(C(F)(F)F)cc3)nn2)cc1 | > 100000 | > 100000 | 6200 | –
2 | O=C(NCc1cn(Cc2ccc(C(F)(F)F)cc2)nn1)c1cn(-c2ccccc2)nc1-c1ccccc1 | 17700 | 840 | 1600 | –
3 | COc1ccc(Cn2cc(CNC(=O)c3cn(-c4ccccc4)nc3-c3ccc(F)cc3)nn2)cc1OC | > 100000 | > 100000 | 200 | –
4 | COc1cc(Cn2cc(CNC(=O)c3cn(-c4ccccc4)nc3-c3ccc(F)cc3)nn2)cc(OC)c1 | 190 | 2500 | 360 | –
5 | COc1ccc(Cn2cc(CNC(=O)c3cn(-c4ccccc4)nc3-c3ccc(OC)cc3)nn2)cc1 | 2500 | 22900 | 450 | –
6 | O=C(NCc1cn(Cc2ccc(F)cc2)nn1)c1cn(-c2ccccc2)nc1-c1ccc(F)cc1 | 14300 | 55300 | 1200 | –
7 | COc1ccc(Cn2cc(CNC(=O)c3cn(-c4ccccc4)nc3-c3ccccc3)nn2)cc1OC | 8200 | 12600 | 10800 | –
8 | COc1ccc(-c2nn(-c3ccccc3)cc2C(=O)NCc2cn(Cc3ccc(Cl)cc3)nn2)cc1 | 26300 | 2900 | 6400 | –
9 | COc1ccc(Cn2cc(CNC(=O)c3cn(-c4ccccc4)nc3-c3ccc(Cl)cc3)nn2)cc1OC | 9400 | > 100000 | 200 | –
10 | COc1cc(Cn2cc(CNC(=O)c3cn(-c4ccccc4)nc3-c3ccccc3)nn2)cc(OC)c1OC | 1000 | > 100000 | > 100000 | –
11 | COc1cc(Cn2cc(CNC(=O)c3cn(-c4ccccc4)nc3-c3ccc(Cl)cc3)nn2)cc(OC)c1 | 340 | 150 | 730 | Activity [4]: Active; Activity [5]: Dose-dependent effect; Activity [6]: Active; Activity (MCF7 [7]): Active; Activity (MCF7 [8]): Active; Activity (MCF7 [9]): Active; viability at 0.05 µM (MCF7 [10]): 83.2%; Activity (MCF7 [11]): 5.6%; Activity (MCF7 [12]): 10.2%; Activity (MCF7 [13]): 0.9%; viability at 0.1 µM (MCF7 [14]): 61.4%; Activity (MCF7 [15]): 7.8%; Activity (MCF7 [16]): 28.6%; Activity (MCF7 [17]): 2.2%; Activity (MCF7 [18]): Dose-dependent effect
12 | COc1ccc(-c2nn(-c3ccccc3)cc2C(=O)NCc2cn(Cc3cc(OC)cc(OC)c3)nn2)cc1 | 5800 | 700 | 12400 | –
13 | COc1cc(Cn2cc(CNC(=O)c3cn(-c4ccccc4)nc3-c3ccc(F)cc3)nn2)cc(OC)c1OC | 5200 | 4300 | 2100 | –
14 | O=C(NCc1cn(Cc2ccc(Cl)cc2)nn1)c1cn(-c2ccccc2)nc1-c1ccccc1 | 8700 | > 100000 | 600 | –
15 | COc1ccc(-c2nn(-c3ccccc3)cc2C(=O)NCc2cn(Cc3ccc(F)cc3)nn2)cc1 | 24100 | 460 | 500 | –
16 | COc1ccc(Cn2cc(CNC(=O)c3cn(-c4ccccc4)nc3-c3ccc(F)cc3)nn2)cc1 | 3700 | 650 | 870 | –
17 | COc1cc(Cn2cc(CNC(=O)c3cn(-c4ccccc4)nc3-c3ccccc3)nn2)cc(OC)c1 | 190 | 2400 | 12200 | –
18 | O=C(NCc1cn(Cc2ccc(F)cc2)nn1)c1cn(-c2ccccc2)nc1-c1ccccc1 | 9600 | 7000 | 1600 | –
19 | O=C(NCc1cn(Cc2ccc(C(F)(F)F)cc2)nn1)c1cn(-c2ccccc2)nc1-c1ccc(F)cc1 | 760 | 810 | 250 | –
20 | COc1ccc(Cn2cc(CNC(=O)c3cn(-c4ccccc4)nc3-c3ccc(Cl)cc3)nn2)cc1 | 290 | 8000 | 1400 | –
21 | COC(=O)Nc1nc2cc(C(=O)c3cccs3)ccc2[nH]1 [NOCODAZOLE] | 950 | 940 | 810 | viability at 0.1 µM (MCF7 [14]): 70.5%; Activity (MCF7 [15]): 7.6%; Activity (MCF7 [16]): 20.3%; Activity (MCF7 [17]): 1.6%; Activity (MCF7 [18]): Dose-dependent effect
22 | COc1ccc(-c2nn(-c3ccccc3)cc2C(=O)NCc2cn(Cc3cc(OC)c(OC)c(OC)c3)nn2)cc1 | 31600 | 7600 | 1700 | –
23 | COc1ccc(Cn2cc(CNC(=O)c3cn(-c4ccccc4)nc3-c3ccccc3)nn2)cc1 | 10200 | > 100000 | 6900 | –
24 | COc1ccc(-c2nn(-c3ccccc3)cc2C(=O)NCc2cn(Cc3ccc(OC)c(OC)c3)nn2)cc1 | 16300 | > 100000 | 800 | –
25 | O=C(NCc1cn(Cc2ccc(F)cc2)nn1)c1cn(-c2ccccc2)nc1-c1ccc(Cl)cc1 | 1990 | 570 | 2800 | –
26 | O=C(NCc1cn(Cc2ccc(C(F)(F)F)cc2)nn1)c1cn(-c2ccccc2)nc1-c1ccc(Cl)cc1 | 1100 | 4900 | 1900 | –
27 | COc1cc(Cn2cc(CNC(=O)c3cn(-c4ccccc4)nc3-c3ccc(Cl)cc3)nn2)cc(OC)c1OC | 3500 | 2500 | 100 | –
28 | O=C(NCc1cn(Cc2ccc(Cl)cc2)nn1)c1cn(-c2ccccc2)nc1-c1ccc(F)cc1 | 280 | 130 | 210 | Activity [4]: Active; Activity [5]: Dose-dependent effect; Activity [6]: Active; Activity (MCF7 [7]): Active; Activity (MCF7 [8]): Active; Activity (MCF7 [9]): Active; viability at 0.05 µM (MCF7 [10]): 83.8%; Activity (MCF7 [11]): 5.2%; Activity (MCF7 [12]): 10.3%; Activity (MCF7 [13]): 0.7%; viability at 0.1 µM (MCF7 [14]): 69.3%; Activity (MCF7 [15]): 8.2%; Activity (MCF7 [16]): 20.5%; Activity (MCF7 [17]): 2%; Activity (MCF7 [18]): Dose-dependent effect
29 | O=C(NCc1cn(Cc2ccc(Cl)cc2)nn1)c1cn(-c2ccccc2)nc1-c1ccc(Cl)cc1 | 410 | 28800 | 470 | –
